# Test results taken from ChEMBL document CHEMBL2021854, “2-Aminopyrimidine based 4-aminoquinoline anti-plasmodial agents. Synthesis, biological activity, structure-activity relationship and mode of action studies” (Eur J Med Chem, 2012).
# pEC50, pIC50: −log10 of the molar value.
# Test system: MDCK
# Assay: Cytotoxicity against MDCK cells assessed as cell viability by colorimetric formazan-based MTS assay
# Design: species or system Canis lupus familiaris
# Settings: dog, mdck
# Outline: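 Cytotoxicity on MDCK cells; 50% cytotoxic concentration from cell viability measured by colorimetric formazan-based MTS assay.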
row,SMILES,CC50 [nM]
1,NC12CC3CC(CC(C3)C1)C2 [AMANTADINE],> 200000

# Test system: Plasmodium falciparum
# Assay: Resistant factor, ratio of IC50 for chloroquine-resistant Plasmodium falciparum K1 to IC50 for chloroquine-sensitive Plasmodium falciparum 3D7
# Type: functional
# Settings: not given
# Outline: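 Resistance factor computed as IC50 against K1 divided by IC50 against 3D7, both from the [3H]hypoxanthine incorporation assay.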
row,SMILES,Ratio IC50
1,CCOC(=O)c1c(C)nc(NCCCC(C)CNc2ccnc3cc(Cl)ccc23)nc1-c1ccccc1 (configuration not stated),3
2,CCOC(=O)c1c(C)nc(Nc2ccc(Nc3ccnc4cc(Cl)ccc34)cc2)nc1-c1ccccc1,9.6
3,CCOC(=O)c1c(C)nc(NCCCCCCCNc2ccnc3cc(Cl)ccc23)nc1-c1ccccc1,0.544
4,Cc1nc(NCCCNc2ccnc3cc(Cl)ccc23)nc(-c2ccc([N+](=O)[O-])cc2)c1C(=O)OC(C)C,0.3518
5,Cc1nc(NCCCCNc2ccnc3cc(Cl)ccc23)nc(-c2cccc([N+](=O)[O-])c2)c1C(=O)OC(C)C,0.2756

# Test system: Influenza A virus
# Assay: Antiviral activity against Influenza A virus H3N2 infected in MDCK cells assessed as inhibition of virus-induced cytopathogenicity after 4 days by colorimetric formazan-based MTS assay
# Type: functional, organism-based
# Settings: 96 h
row,SMILES,pEC50
1,NC12CC3CC(CC(C3)C1)C2 [AMANTADINE],5.39

# Test system: not listed separately
# Assay: Cytotoxicity against MDCK cells assessed as minimum compound concentration required to causes microscopically detectable alteration of normal cell morphology
# Type: cell-based, Canis lupus familiaris
# Settings: dog
# Outline: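 Confluent, non-proliferating cell cultures were exposed to the compounds. The endpoint was the minimum concentration producing a microscopically detectable alteration of normal cell morphology.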
row,SMILES,MCC [µM]
1,NC12CC3CC(CC(C3)C1)C2 [AMANTADINE],> 200

# Test system: not listed separately
# Assay: Inhibition of beta-hematin formation assessed as Ferriprotoporphyrin IX biomineralisation at 1 mg/ml after 24 hrs
# Type: functional
# Settings: not given
# Outline: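 Hemin chloride (0.5 mg/ml in DMSO) mixed with 0.5 M sodium acetate buffer pH 4.4 and drug or solvent control, incubated 37 °C for 24 h. Pellet washed with DMSO to remove unreacted hemin, dissolved in 0.1 N NaOH, absorbance read at 405 nm; percent inhibition relative to control. Highest concentration tested 1 mg/ml.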
row,SMILES,inhibition [%]
1,CCOC(=O)c1c(C)nc(Nc2ccc(Nc3ccnc4cc(Cl)ccc34)cc2)nc1-c1ccccc1,100
2,CCOC(=O)c1c(C)nc(NCCCCCCCNc2ccnc3cc(Cl)ccc23)nc1-c1ccccc1,89
3,Cc1nc(NCCCNc2ccnc3cc(Cl)ccc23)nc(-c2ccc([N+](=O)[O-])cc2)c1C(=O)OC(C)C,94
4,Cc1nc(NCCCCNc2ccnc3cc(Cl)ccc23)nc(-c2cccc([N+](=O)[O-])c2)c1C(=O)OC(C)C,92

# Test system: Plasmodium falciparum
# Assay: Antiplasmodial activity chloroquine-sensitive Plasmodium falciparum 3D7 infected in human A+ erythrocytes assessed as inhibition of [3H]-hypoxanthine incorporation after 24 hrs by scintillation counting
# Type: functional, organism-based
# Settings: not given
row,SMILES,pIC50
1,CCOC(=O)c1c(C)nc(NCCCC(C)CNc2ccnc3cc(Cl)ccc23)nc1-c1ccccc1 (configuration not stated),6.54
2,CCOC(=O)c1c(C)nc(Nc2ccc(Nc3ccnc4cc(Cl)ccc34)cc2)nc1-c1ccccc1,6.19
3,CCOC(=O)c1c(C)nc(NCCCCCCCNc2ccnc3cc(Cl)ccc23)nc1-c1ccccc1,5.95
4,Cc1nc(NCCCNc2ccnc3cc(Cl)ccc23)nc(-c2ccc([N+](=O)[O-])cc2)c1C(=O)OC(C)C,6.30
5,Cc1nc(NCCCCNc2ccnc3cc(Cl)ccc23)nc(-c2cccc([N+](=O)[O-])c2)c1C(=O)OC(C)C,6.16

# Test system: Plasmodium falciparum
# Assay: Antiplasmodial activity chloroquine-resistant Plasmodium falciparum K1 infected in human A+ erythrocytes assessed as inhibition of [3H]-hypoxanthine incorporation after 24 hrs by scintillation counting
# Type: functional, organism-based
# Settings: not given
row,SMILES,pIC50
1,CCOC(=O)c1c(C)nc(NCCCC(C)CNc2ccnc3cc(Cl)ccc23)nc1-c1ccccc1 (configuration not stated),6.07
2,CCOC(=O)c1c(C)nc(Nc2ccc(Nc3ccnc4cc(Cl)ccc34)cc2)nc1-c1ccccc1,5.21
3,CCOC(=O)c1c(C)nc(NCCCCCCCNc2ccnc3cc(Cl)ccc23)nc1-c1ccccc1,6.21
4,Cc1nc(NCCCNc2ccnc3cc(Cl)ccc23)nc(-c2ccc([N+](=O)[O-])cc2)c1C(=O)OC(C)C,6.75
5,Cc1nc(NCCCCNc2ccnc3cc(Cl)ccc23)nc(-c2cccc([N+](=O)[O-])c2)c1C(=O)OC(C)C,6.72

# Test system: Influenza B virus
# Assay: Antiviral activity against Influenza B virus infected in MDCK cells assessed as reduction visual scoring of virus-induced cytopathogenicity after 4 days
# Type: functional, organism-based
# Settings: 96 h
# Outline: (§1)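 MDCK monolayers infected with 100 CCID50 of influenza A (H1N1 or H3N2) or influenza B, with varying compound concentrations. Cytopathicity read when untreated infected controls reached complete CPE.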
row,SMILES,pEC50
1,NC12CC3CC(CC(C3)C1)C2 [AMANTADINE],< 3.70

# Test system: Influenza B virus
# Assay: Antiviral activity against Influenza B virus infected in MDCK cells assessed as inhibition of virus-induced cytopathogenicity after 4 days by colorimetric formazan-based MTS assay
# Type: functional, organism-based
# Settings: 96 h
row,SMILES,pEC50
1,NC12CC3CC(CC(C3)C1)C2 [AMANTADINE],< 3.70

# Test system: Influenza A virus
# Assay: Antiviral activity against Influenza A virus H1N1 infected in MDCK cells assessed as inhibition of virus-induced cytopathogenicity after 4 days by colorimetric formazan-based MTS assay
# Type: functional, organism-based
# Settings: 96 h
row,SMILES,pEC50
1,NC12CC3CC(CC(C3)C1)C2 [AMANTADINE],3.81

# Test system: Influenza A virus
# Assay: Antiviral activity against Influenza A virus H1N1 infected in MDCK cells assessed as reduction visual scoring of virus-induced cytopathogenicity after 4 days
# Type: functional, organism-based
# Settings: 96 h
# Outline: as §1
row,SMILES,pEC50
1,NC12CC3CC(CC(C3)C1)C2 [AMANTADINE],4.05

# Test system: Influenza A virus
# Assay: Antiviral activity against Influenza A virus H3N2 infected in MDCK cells assessed as reduction visual scoring of virus-induced cytopathogenicity after 4 days
# Type: functional, organism-based
# Settings: 96 h
# Outline: as §1
row,SMILES,pEC50
1,NC12CC3CC(CC(C3)C1)C2 [AMANTADINE],5.30
